In ChEMBL document CHEMBL4431391, “Exploration of substituted arylpiperazine-tetrazoles as promising dual norepinephrine and dopamine reuptake inhibitors” (Bioorg Med Chem, 2016):

Legend:
Assay type in all cases: cell-based
[1] = molecular target: Sodium-dependent dopamine transporter (Homo sapiens, UniProt Q01959); assay: Inhibition of [3H]-5-dopamine reuptake in human DAT expressed in HEK293 cells by liquid scintillation counting method
Method in brief: (§1)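 HEK-293 cells grown in FBS-supplemented medium, transfected with human transporter (hDAT or hNET). Uptake of radiolabeled substrate ([3H]-DA for DAT, [3H]-NE for NET) at 20 nM was measured, with inhibition assessed as reduced uptake. Method adapted with slight modification from a literature procedure.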

[2] = molecular target: Sodium-dependent noradrenaline transporter (Homo sapiens, UniProt P23975); assay: Inhibition of [3H]-5-norepinephrine reuptake in human NET expressed in HEK293 cells by liquid scintillation counting method; method in brief: as §1
Sequence of Sodium-dependent noradrenaline transporter (P23975 whole entry): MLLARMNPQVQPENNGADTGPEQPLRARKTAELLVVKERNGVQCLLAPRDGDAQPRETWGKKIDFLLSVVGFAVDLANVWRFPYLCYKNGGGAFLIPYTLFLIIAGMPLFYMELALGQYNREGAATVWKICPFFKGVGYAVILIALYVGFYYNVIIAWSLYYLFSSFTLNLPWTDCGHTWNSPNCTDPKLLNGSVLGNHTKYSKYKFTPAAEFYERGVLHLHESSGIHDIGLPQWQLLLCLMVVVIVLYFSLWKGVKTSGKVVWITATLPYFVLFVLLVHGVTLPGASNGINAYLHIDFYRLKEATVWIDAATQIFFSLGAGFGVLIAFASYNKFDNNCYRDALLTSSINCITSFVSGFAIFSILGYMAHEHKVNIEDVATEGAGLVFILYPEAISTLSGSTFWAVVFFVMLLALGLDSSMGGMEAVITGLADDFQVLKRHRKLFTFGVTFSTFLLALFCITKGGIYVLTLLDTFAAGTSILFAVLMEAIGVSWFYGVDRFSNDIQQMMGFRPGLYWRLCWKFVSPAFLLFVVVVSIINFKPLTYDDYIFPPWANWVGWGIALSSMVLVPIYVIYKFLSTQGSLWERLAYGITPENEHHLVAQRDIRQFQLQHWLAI

[3] = molecular target: Sodium-dependent serotonin transporter (Homo sapiens, UniProt P31645); assay: Inhibition of [3H]-5-hydroxytryptamine reuptake in human SERT expressed in HEK293 cells by liquid scintillation counting method
Sequence of Sodium-dependent serotonin transporter (P31645 whole entry): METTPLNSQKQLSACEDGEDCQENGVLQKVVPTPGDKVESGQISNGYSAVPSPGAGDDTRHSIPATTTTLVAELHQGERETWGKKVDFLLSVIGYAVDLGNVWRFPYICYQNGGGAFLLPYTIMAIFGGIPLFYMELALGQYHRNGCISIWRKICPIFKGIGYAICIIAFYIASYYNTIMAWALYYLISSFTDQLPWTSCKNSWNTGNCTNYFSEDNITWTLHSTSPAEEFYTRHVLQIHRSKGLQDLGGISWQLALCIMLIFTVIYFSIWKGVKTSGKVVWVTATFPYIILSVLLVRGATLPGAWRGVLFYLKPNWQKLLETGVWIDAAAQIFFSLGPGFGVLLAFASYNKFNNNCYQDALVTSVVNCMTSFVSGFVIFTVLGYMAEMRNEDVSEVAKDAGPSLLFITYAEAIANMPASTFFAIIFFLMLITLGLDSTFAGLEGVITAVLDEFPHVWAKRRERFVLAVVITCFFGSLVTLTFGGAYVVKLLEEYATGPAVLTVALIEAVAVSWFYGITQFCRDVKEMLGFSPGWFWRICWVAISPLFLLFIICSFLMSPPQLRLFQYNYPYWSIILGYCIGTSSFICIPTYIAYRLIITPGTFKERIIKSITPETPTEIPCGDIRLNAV

Sequence of Sodium-dependent dopamine transporter (Q01959 whole entry): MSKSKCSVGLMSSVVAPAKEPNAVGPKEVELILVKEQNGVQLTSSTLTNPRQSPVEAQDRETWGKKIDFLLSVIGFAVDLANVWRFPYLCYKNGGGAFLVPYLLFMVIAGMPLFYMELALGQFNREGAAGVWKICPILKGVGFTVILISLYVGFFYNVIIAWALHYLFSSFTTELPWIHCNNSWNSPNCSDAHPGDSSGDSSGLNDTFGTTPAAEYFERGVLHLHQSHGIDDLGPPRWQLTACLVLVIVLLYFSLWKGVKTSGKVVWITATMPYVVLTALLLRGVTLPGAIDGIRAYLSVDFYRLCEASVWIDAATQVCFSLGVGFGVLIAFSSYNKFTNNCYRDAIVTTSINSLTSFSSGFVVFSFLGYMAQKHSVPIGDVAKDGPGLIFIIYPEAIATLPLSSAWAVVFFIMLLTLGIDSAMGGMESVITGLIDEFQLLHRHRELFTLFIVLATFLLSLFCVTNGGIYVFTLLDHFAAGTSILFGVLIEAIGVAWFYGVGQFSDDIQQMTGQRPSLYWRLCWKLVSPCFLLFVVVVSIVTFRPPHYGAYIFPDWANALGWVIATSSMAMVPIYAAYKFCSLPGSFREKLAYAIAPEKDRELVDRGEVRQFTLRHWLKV

| SMILES | IC50 [1] [nM] | IC50 [2] [nM] | IC50 [3] [nM] |
| --- | --- | --- | --- |
| Fc1cccc(F)c1N1CCN(CCCn2nnnc2C(c2ccccc2)c2ccccc2)CC1 | 820 | 510 | – |
| COc1ccccc1N1CCN(CCCCn2nnnc2C(c2ccccc2)c2ccccc2)CC1 | > 10000 | 10000 | > 10000 |
| c1ccc(C(c2ccccc2)c2nnnn2CCN2CCN(c3ncccn3)CC2)cc1 | > 10000 | > 10000 | > 10000 |
| Clc1cccc(N2CCN(CCCCn3nnnc3C(c3ccccc3)c3ccccc3)CC2)c1Cl | > 10000 | 8870 | > 10000 |
| c1ccc(C(c2ccccc2)c2nnnn2CCCCN2CCN(c3ccccn3)CC2)cc1 | > 10000 | 4700 | > 10000 |
| c1ccc(C(c2ccccc2)c2nnnn2CCCN2CCN(c3ncccn3)CC2)cc1 | 1140 | 800 | > 10000 |
| COc1ccccc1N1CCN(CCn2nnnc2C(c2ccccc2)c2ccccc2)CC1 | > 10000 | > 10000 | > 10000 |
| Clc1ccc(N2CCN(CCn3nnnc3C(c3ccccc3)c3ccccc3)CC2)cc1 | > 10000 | > 10000 | > 10000 |
| c1ccc(C(c2ccccc2)c2nnnn2CCN2CCN(c3ccccn3)CC2)cc1 | > 10000 | > 10000 | > 10000 |
| Clc1cccc(N2CCN(CCn3nnnc3C(c3ccccc3)c3ccccc3)CC2)c1Cl | > 10000 | > 10000 | > 10000 |
| Fc1ccc(C(F)(F)F)cc1N1CCN(CCCn2nnnc2C(c2ccccc2)c2ccccc2)CC1 | 2250 | 1090 | – |
| c1ccc(C(c2ccccc2)c2nnnn2CCCCN2CCN(c3ncccn3)CC2)cc1 | > 10000 | 8540 | > 10000 |
| Clc1ccc(N2CCN(CCCCn3nnnc3C(c3ccccc3)c3ccccc3)CC2)cc1 | > 10000 | > 10000 | > 10000 |
| FC(F)(F)c1ccc(N2CCN(CCCn3nnnc3C(c3ccccc3)c3ccccc3)CC2)cc1 | > 10000 | > 10000 | – |

Next, values leading:

| IC50 [1] [nM] | IC50 [2] [nM] | IC50 [3] [nM] | SMILES |
| --- | --- | --- | --- |
| 4200 | 4000 | – | Clc1ccc(N2CCN(CCCn3nnnc3C(c3ccccc3)c3ccccc3)CC2)cc1Cl |
| 1200 | 460 | > 10000 | Clc1ccc(N2CCN(CCCn3nnnc3C(c3ccccc3)c3ccccc3)CC2)cc1 |
| 910 | 1200 | – | Brc1ccc(N2CCN(CCCn3nnnc3C(c3ccccc3)c3ccccc3)CC2)cc1 |
| 3590 | 2050 | – | Clc1ccc(N2CCN(CCCn3nnnc3C(c3ccccc3)c3ccccc3)CC2)c(Cl)c1 |
| 2250 | 1100 | – | Fc1cc(Cl)ccc1N1CCN(CCCn2nnnc2C(c2ccccc2)c2ccccc2)CC1 |
| 1430 | 920 | > 10000 | c1ccc(C(c2ccccc2)c2nnnn2CCCN2CCN(c3ccccn3)CC2)cc1 |
| 2900 | 2160 | – | Fc1ccc(N2CCN(CCCn3nnnc3C(c3ccccc3)c3ccccc3)CC2)c(F)c1 |
| 1330 | 350 | – | Fc1ccccc1N1CCN(CCCn2nnnc2C(c2ccccc2)c2ccccc2)CC1 |
| 3040 | 1100 | > 10000 | Clc1cccc(N2CCN(CCCn3nnnc3C(c3ccccc3)c3ccccc3)CC2)c1Cl |
| 1010 | 670 | – | Clc1ccccc1N1CCN(CCCn2nnnc2C(c2ccccc2)c2ccccc2)CC1 |
| 1420 | 870 | – | Cc1ccc(N2CCN(CCCn3nnnc3C(c3ccccc3)c3ccccc3)CC2)cc1 |
| 5580 | 2480 | – | FC(F)(F)c1cccc(N2CCN(CCCn3nnnc3C(c3ccccc3)c3ccccc3)CC2)c1 |
| 4740 | 1620 | – | Clc1cccc(N2CCN(CCCn3nnnc3C(c3ccccc3)c3ccccc3)CC2)c1 |
| 3850 | 1060 | – | COc1ccc(N2CCN(CCCn3nnnc3C(c3ccccc3)c3ccccc3)CC2)cc1 |
| 1640 | 1450 | – | c1ccc(C(c2ccccc2)c2nnnn2CCCN2CCN(c3ccccc3)CC2)cc1 |
| 1470 | 1890 | – | Fc1cccc(N2CCN(CCCn3nnnc3C(c3ccccc3)c3ccccc3)CC2)c1 |
| 3720 | 1720 | – | Cc1cccc(C)c1N1CCN(CCCn2nnnc2C(c2ccccc2)c2ccccc2)CC1 |
| 1040 | 500 | > 10000 | COc1ccccc1N1CCN(CCCn2nnnc2C(c2ccccc2)c2ccccc2)CC1 |
| 2480 | 80 | – | Fc1ccc(N2CCN(CCCn3nnnc3C(c3ccccc3)c3ccccc3)CC2)cc1 |
